IMP-1 inh: IMP-1 metallo-beta-lactamase inhibitors, primary screen, biochemical, epi-absorbance readout, Pseudomonas aeruginosa enzyme; inhibition, % at 5.6 µM; 290,000 tested, 0.45% active; AID 1556, 2009; purified IMP-1, nitrocefin hydrolysis, epi-absorbance fluorescence;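 active = inhibition above the mean plus 3 SD of all compounds in the same screening run, cut at about 4.5% in these data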
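System: purified IMP-1; amount: IMP-1 0.2 nM before substrate addition; compound: single dose, 5.6 µM; times: 25 °C, 15 min preincubation, 25 min reaction; signal: Epi-absorbance via hydrolysed-nitrocefin quenching of white-plate fluorescence, 480/530 nm, EDTA stop; benchmarks: DMSO with and without IMP-1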
PolyA inhibitor: polyadenylation inhibitors in yeast reporter cells, primary screen, luminescence, S. cerevisiae; S. cerevisiae SKY197-pL101 polyadenylation reporter, beta-gal luminescence; efflux-impaired pdr1/pdr3 knockout yeast; score 100 = 6 SD above DMSO; 300,000 tested, 0.02% active; activity score, % at 12 µM; AID 1875, 2009;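 active = lowest replicate activity score at least 50, where 100 means six control SD above control mean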;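 also: yeast exposed to compound for 9 h at 30 °C; higher score means more reporter readthrough which indicates perturbed polyadenylation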
procasp7 counter: procaspase-7 activators, primary screen, counter-screen for procaspase-3 activator project, biochemical, absorbance, HTS, human; 330,000 tested, 0.093% active; Caspase-7 (Homo sapiens), P55210; recombinant procaspase-7, Ac-DEVD-pNA absorbance 405 nm; D23A/D198A/D206A triple mutant, cannot self-cleave; scale: DMSO 0, 5 µM enzyme 100; activation, % at 8.5 µM;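 active = percent activation above the screen-wide mean plus 3 SD, cut at about 25% in these data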
Target sequence (P55210 whole entry D23A/D198A/D206A): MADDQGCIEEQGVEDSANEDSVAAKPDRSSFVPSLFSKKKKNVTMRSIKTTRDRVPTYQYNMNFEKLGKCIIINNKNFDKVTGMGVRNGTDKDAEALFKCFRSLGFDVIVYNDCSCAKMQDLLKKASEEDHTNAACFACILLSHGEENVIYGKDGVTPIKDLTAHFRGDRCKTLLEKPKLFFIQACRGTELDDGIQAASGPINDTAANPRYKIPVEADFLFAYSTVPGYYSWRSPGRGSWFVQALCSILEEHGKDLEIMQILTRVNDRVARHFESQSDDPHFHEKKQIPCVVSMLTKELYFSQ
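buffer or medium = Zinc-free HEPES/NaCl buffer, pH 7.4 | material = Procaspase-7 triple mutant (PC-7 D3A) | input = 2 µM procaspase-7 mutant as dispensed | signal = Epi-absorbance of released pNA at 405 nm, two timepoints | timing = 1 h preincubation, 2 h reaction | replicates = singlicate compound testing | evaluation = % activation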
Neddylation inh: inhibitors of cullin neddylation, primary screen, biochemical, TR-FRET, uHTS, NAE and Ubc12; calls only at 25 µM; 360,000 tested, 0.58% active; AID 651699, 2012; in the data active = inhibition above about 36%
proCasp3 act: activators of human procaspase-3 D3A mutant, primary screen, biochemical, absorbance, PC-3 D3A mutant, single concentration; activation, % at 8.5 µM; recombinant procaspase-3 D3A, Ac-DEVD-pNA absorbance 405 nm; 330,000 tested, 0.11% active;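 active = activation above the mean of all tested compounds plus 3 SD, cut at about 21% in these data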
Target sequence (P42574 whole entry D9A/D28A/D175A): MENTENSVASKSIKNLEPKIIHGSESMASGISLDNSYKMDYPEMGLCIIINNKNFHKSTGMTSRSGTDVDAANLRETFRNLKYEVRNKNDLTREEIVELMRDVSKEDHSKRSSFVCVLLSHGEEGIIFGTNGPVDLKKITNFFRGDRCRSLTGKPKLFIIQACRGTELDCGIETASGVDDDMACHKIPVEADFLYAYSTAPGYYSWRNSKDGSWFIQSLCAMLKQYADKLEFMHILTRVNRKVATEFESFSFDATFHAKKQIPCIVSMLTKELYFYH
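material = Procaspase-3 D3A mutant | probe or stimulus = Ac-DEVD-pNA | compound = single dose, 8.5 µM nominal compound, 0.8% DMSO | timing = 1 h preincubation, 2 h reaction | measured by = 405 nm absorbance of p-nitroaniline, reads at 0 and 120 min | benchmarks = DMSO-only low control, 5 µM PC-3 D3A high control | repeats = singlicate, each compound tested once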
VIM-2 inhibitor: VIM-2 metallo-beta-lactamase inhibitors, primary screen, biochemical, epi-absorbance readout, Pseudomonas aeruginosa enzyme; purified VIM-2, nitrocefin hydrolysis, epi-absorbance fluorescence; inhibition, % at 5.6 µM; 290,000 tested, 0.89% active;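 active = inhibition above the mean of all tested compounds plus 3 SD, cutoff set per screening run, cut at about 7.5% in these data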;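 also: red hydrolysis product quenches plate fluorescence so inhibitors raise well fluorescence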
Neddyl inh conf: blockade of NEDD8 conjugation to cullin – biochemical, TR-FRET, single concentration, confirmation. shares compounds with Neddylation inh. TR-FRET cullin neddylation biochemical assay. calls only at 25 µM. 1,800 tested, 13% active. AID 652217, 2013; in the data active = inhibition above about 40%;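 also: neddylation substrate is the cullin 1 ring ligase complex with SKP2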
Calls only; – = inactive; ? = inconclusive; · = no result given; + = active, no number. Hits are enriched below; roughly 1.7% of the tested compounds scored in any of these assays.

SMILES	IMP-1 inh	PolyA inhibitor	procasp7 counter	Neddylation inh	proCasp3 act	VIM-2 inhibitor	Neddyl inh conf
COC1=C(Nc2ccc(C)cc2)C(=O)c2ccccc2C1=O	–	–	–	–	–	–	·
COc1cc(-c2cc(NC(C)=O)c3ncc(-c4ccc(C(C)=O)cc4)n3c2)cc(OC)c1OC	·	·	·	+	·	·	–
COc1ccc(C2CC(C(C)(C)C)=NN2c2ccc(S(N)(=O)=O)cc2)cc1 (stereo unspecified)	·	·	–	–	–	·	·
CN(C)C(=O)CSc1nc(-c2ccccc2)nc2c1CCCC2	–	–	–	–	–	–	·
CCS(=O)(=O)Nc1ccc(C2=NN(C(=O)c3ccco3)C(c3ccco3)C2)cc1 (stereo unspecified)	·	–	–	–	–	·	·
COc1cccc(/C=N/Nc2ncnc3c2[nH]c2ccc(C)cc23)c1OC	–	–	–	+	–	–	–
O=C(C[n+]1ccccc1)Nc1ccc(Cl)c([N+](=O)[O-])c1	–	–	–	–	–	–	·
CCOC(=O)CN1CCc2c(C)nc3c(-c4ccc(OC)c(OC)c4)cnn3c21	–	–	–	–	–	–	·
CCC(C)(C)C1CCc2c(sc(NC(=O)c3ccccc3C(=O)O)c2C#N)C1 (stereo unspecified)	–	–	–	+	–	–	·
CCOC(=O)c1cnc(-n2nc(C)cc2C)nc1N1CCOCC1	–	·	–	–	–	–	·
c1cnc2ccc(-c3ccc4ncccc4c3)cc2c1	–	–	–	+	–	–	–
Cc1ccc(NS(=O)(=O)c2ccc(Cl)s2)cc1S(=O)(=O)N(C)C	–	–	–	–	–	–	·
CCCS(=O)(=O)Nc1c(C(=O)O)[nH]c2ccc(OC)cc12	–	–	–	·	–	–	·
COc1cccc(CNc2ccc3[nH]c(=O)[nH]c3c2)c1OCc1ccc(F)cc1	–	–	·	+	·	–	–
CCCCC(=O)Nc1cccc(-c2nc3ncccc3o2)c1C	–	–	–	+	–	–	–
Cc1ccccc1Cn1nc(C)c(NC(=O)c2cc3nc(-c4ccco4)cc(C(F)(F)F)n3n2)c1C	–	·	·	+	·	–	–
CCCN1CCN(C(=O)CCCNC(=O)Cn2cnc3sc(C)c(C)c3c2=O)CC1	–	–	–	–	–	–	·
Cc1onc(-c2ccccc2)c1C1=N/C(=C\c2ccccc2F)C(=O)O1	–	–	–	–	–	–	·
COc1ccc(Oc2c(OC)cc(NCc3ccc(CN)cc3)c3ncccc23)cc1	·	·	·	–	·	·	·
Cc1cc(Nc2nc3c(c(=O)n(C)c(=O)n3C)n2C)n(-c2ccc(Cl)cc2)n1	–	–	–	+	–	–	–
CC(C)(C)C1c2[nH]c3ccccc3c2CCN1Cc1cccc(OCCO)c1 (stereo unspecified)	–	–	–	+	–	–	–
CCOC(=O)c1cn(Cc2ccc(Br)cc2)nn1	–	–	–	–	–	–	·
Cc1[nH][nH]c(=O)c1N=Nc1ccc(Br)c(Cl)c1	·	–	–	–	–	·	·
O=C(O)Cc1cn(Cc2ccc(F)cc2)c2ccccc12	–	–	–	–	–	–	·
Cc1c(CC(=O)O)c(=O)oc2c(C)c(OCc3nn[nH]n3)ccc12	–	?	–	·	–	–	·
SMILES	IMP-1 inh	PolyA inhibitor	procasp7 counter	Neddylation inh	proCasp3 act	VIM-2 inhibitor	Neddyl inh conf
CCOC(=O)CNC(=O)c1sc(NC(=O)c2ccccc2F)nc1C	–	–	–	+	–	–	+
COc1cc(C2C(C#N)=C(N)N(c3ccc(F)cc3)C3=C2S(=O)(=O)CC3)ccc1O (stereo unspecified)	–	–	–	+	–	–	–
Cc1nc(-c2cccc3ccccc23)ccc1C(=O)O	–	–	–	+	–	–	–
Cc1ccc(-c2nc(N/N=C/c3cccnc3)c3ccccc3n2)cc1	–	–	–	–	–	–	·
O=C(O)c1cccc(N2CCCC2=O)c1	–	–	–	–	–	–	·
COc1ccc(CN2CCc3c([nH]c4ccccc34)C2)cc1Br	–	–	–	+	–	–	–
COc1ccc(NC(=O)COc2ccc3c(C)cc(=O)oc3c2)cc1S(=O)(=O)N1CCCCC1	·	–	–	+	–	·	·
COC(=O)c1ccc(-c2ccc(/C=N/NC(=O)CC3(C)OCCCO3)o2)cc1	–	–	–	+	–	–	–
O=C(CSc1cccc2cccnc12)N/N=C/c1ccc(F)cc1	–	–	–	·	–	–	·
CN(C)S(=O)(=O)c1cccc(NC(=S)NC2CCCCC2)c1	–	–	–	–	–	–	·
CCCOc1ccc(/C=C/C(=O)N2CCN(C(=O)c3ccco3)CC2)cc1OC	·	·	·	–	·	·	·
CCC(C)NC(=O)c1c(N)n(/N=C/c2cccnc2)c2nc3ccccc3nc12 (stereo unspecified)	–	–	–	·	–	–	·
O=C(Nc1ccc([N+](=O)[O-])cc1)C1CC1(c1ccccc1)c1ccccc1 (stereo unspecified)	–	–	–	–	–	–	·
OCCNc1nc(-c2cccnc2)nc2ccccc12	–	–	–	–	–	–	·
CC(=O)c1ccc(-c2ccc(C(=O)NCC(c3ccc(F)cc3)N3CCOCC3)o2)cc1 (stereo unspecified)	·	–	–	+	–	·	+
c1ccc(-c2nc3c4ccccc4ccn3c2CN2CCCCC2)cc1	–	–	–	–	–	–	·
O=C1c2ccccc2C(c2nnnn2Cc2ccccc2)N1CCc1c[nH]c2ccccc12 (stereo unspecified)	·	·	·	–	·	·	·
Cc1ccc(-n2nc(C(=O)N3CCOCC3)cc2-c2ccc(Cl)cc2)cc1	–	–	–	–	–	–	·
COc1ccc(C2=Cc3ccccc3C(CC(=O)C3CC3)N2c2ccc(-c3cc(OC)c(OC)c(OC)c3)cc2)cc1 (stereo unspecified)	·	·	·	+	·	·	–
Cc1[nH]c2ccc(C(=O)OC(C)C(=O)N(C)c3ccccc3)cc2c1C (stereo unspecified)	·	–	–	+	–	·	–
O=C(c1cc(Br)ccc1Cl)N1CCN(c2ccc(N3CCOCC3)nn2)CC1	·	–	–	+	–	·	·
COc1ccc(CCNc2oc(-c3ccco3)nc2C#N)cc1	–	–	–	+	–	–	+
COc1ccc(-c2nn(-c3ccccc3)cc2/C=N/Nc2ccc(Cl)c(C(=O)O)c2)cc1OC	–	–	–	+	–	–	–
